Results taken from ChEMBL document CHEMBL2176952, “Anticancer activity and cellular repression of c-MYC by the G-quadruplex-stabilizing 11-piperazinylquindoline is not dependent on direct targeting of the G-quadruplex in the c-MYC promoter” (J Med Chem, 2012).
Active and inactive are the calls of the source. No cut-off for these calls is given here.

How the values were obtained:
[1] = tested on: HCT-116; assay: Cytotoxicity against human HCT116 cells after 96 hrs by MTS assay; assay type: functional, cell-based; details: HCT-116, 96 h
Summary of the method: (§1)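 MTS viability after 96 h exposure. HCT-116 grown in DMEM, Raji in RPMI-1640, each with 10% FBS and penicillin/streptomycin at 37 °C, 5% CO2, kept in exponential growth. Compound spanned a 5–6 log range in 0.5 log steps. IC50 from non-linear regression; biological triplicates.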

[2] = tested on: Nucleic Acid; assay: Thermal stability of c-MYC G-quadruplex DNA assessed as change in melting temperature at DNA:compound ratio 1:1 by spectropolarimeter analysis; assay type: nucleic-acid assay
Summary of the method: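 c-MYC G-quadruplex at 5 μM in 50 mM Tris-HCl pH 7.4, held 10 min at 25 °C, heated 10 min at 95 °C and air-cooled over ~30 min. Compound then added at 1 equivalent. Melting followed by CD spectropolarimetry; ΔTm = Tm with compound minus Tm of control.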

[3] = tested on: Raji; assay: Cytotoxicity against human Raji cells after 96 hrs by MTS assay; assay type: functional, cell-based; summary of the method: as §1
[4] = tested on: CA46; assay: Cytotoxicity against human CA46 cells after 24 hrs by MTS assay; assay type: functional, cell-based; details: CA46, 24 h
[5] = tested on: Nucleic Acid; assay: Binding affinity to c-MYC G-quadruplex DNA in human HCT116 cells assessed as decrease in c-MYC mRNA expression at 31 uM at 6 hrs by RT-PCR analysis; assay type: cell-based; details: HCT-116
[6] = tested on: Nucleic Acid; assay: Binding affinity to PDGFRbeta G-quadruplex DNA in human HCT116 cells assessed as downregulation of PDGFRbeta mRNA expression at 31 uM at 6 hrs by RT-PCR analysis; assay type: cell-based; details: HCT-116
[7] = tested on: Nucleic Acid; assay: Binding affinity to dAdT DNA at 2 uM after 48 hrs by competition dialysis method; assay type: nucleic-acid assay
Summary of the method: (§2)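 DNA at 75 μM in 50 mM Tris-HCl with 25 mM KCl. Duplexes annealed by heating to 95 °C then slow cooling at 1 °C/min. G-quadruplexes formed by 95 °C for 10 min with rapid air cooling, topology checked by CD. Dialysed 48 h in a cold room against BPES with 25 mM KCl and 2 μM compound. Bound compound measured by UV absorbance against a standard curve, expressed per binding site. Run in duplicate.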

[8] = tested on: Nucleic Acid; assay: Binding affinity to hTERT G-quadruplex DNA in human HCT116 cells assessed as downregulation of hTERT mRNA expression at 31 uM at 24 hrs by RT-PCR analysis; assay type: cell-based; details: HCT-116
[9] = tested on: Nucleic Acid; assay: Binding affinity to HIF1alpha G-quadruplex DNA at 2 uM after 48 hrs by competition dialysis method; assay type: nucleic-acid assay; summary of the method: as §2
[10] = tested on: Nucleic Acid; assay: Binding affinity to hTERT G-quadruplex DNA in human HCT116 cells assessed as downregulation of hTERT mRNA expression at 31 uM at 48 hrs by RT-PCR analysis; assay type: cell-based; details: HCT-116
[11] = tested on: Nucleic Acid; assay: Decrease of c-MYC G-quadruplex DNA-mediated c-MYC expression in exon1 in human CA46 cells at 2.8 uM at 48 hrs by exon-specific assay; assay type: cell-based
[12] = tested on: HCT-116; assay: Increase in VEGFA G-quadruplex DNA expression in human HCT116 cells by qPCR analysis; assay type: functional, cell-based
[13] = tested on: Nucleic Acid; assay: Binding affinity to hTERT G-quadruplex DNA in human HCT116 cells assessed as downregulation of hTERT mRNA expression at 31 uM at 6 hrs by RT-PCR analysis; assay type: cell-based; details: HCT-116
[14] = tested on: Nucleic Acid; assay: Binding affinity to PDGFRbeta G-quadruplex DNA in human HCT116 cells assessed as downregulation of PDGFRbeta mRNA expression at 31 uM at 24 hrs by RT-PCR analysis; assay type: cell-based; details: HCT-116
[15] = tested on: Nucleic Acid; assay: Binding affinity to c-MYC G-quadruplex DNA in human HCT116 cells assessed as decrease in c-MYC mRNA expression at 31 uM at 48 hrs by RT-PCR analysis; assay type: cell-based; details: HCT-116
[16] = tested on: Nucleic Acid; assay: Binding affinity to hTERT G-quadruplex DNA at 2 uM after 48 hrs by competition dialysis method; assay type: nucleic-acid assay; summary of the method: as §2
[17] = tested on: Nucleic Acid; assay: Decrease of c-MYC G-quadruplex DNA-mediated c-MYC expression in exon1 in human CA46 cells at 2.8 uM at 6 hrs by exon-specific assay; assay type: cell-based
[18] = tested on: Nucleic Acid; assay: Binding affinity to HIF1alpha G-quadruplex DNA in human HCT116 cells assessed as change in HIF1alpha mRNA expression at 31 uM up to 48 hrs by RT-PCR analysis; assay type: cell-based; details: HCT-116
[19] = tested on: HCT-116; assay: Cytotoxicity against human HCT116 cells after 24 hrs by MTS assay; assay type: functional, cell-based; details: HCT-116, 24 h
[20] = tested on: Nucleic Acid; assay: Binding affinity to dGdC DNA at 2 uM after 48 hrs by competition dialysis method; assay type: nucleic-acid assay; summary of the method: as §2
[21] = tested on: Nucleic Acid; assay: Binding affinity to PDGFRbeta G-quadruplex DNA at 2 uM after 48 hrs by competition dialysis method; assay type: nucleic-acid assay; summary of the method: as §2
[22] = tested on: Nucleic Acid; assay: Binding affinity to PDGFRbeta G-quadruplex DNA in human HCT116 cells assessed as downregulation of PDGFRbeta mRNA expression at 31 uM at 48 hrs by RT-PCR analysis; assay type: cell-based; details: HCT-116
[23] = tested on: Nucleic Acid; assay: Decrease of c-MYC G-quadruplex DNA-mediated c-MYC expression in exon1 in human CA46 cells at 2.8 uM at 24 hrs by exon-specific assay; assay type: cell-based
[24] = tested on: Nucleic Acid; assay: Binding affinity to HIF1alpha G-quadruplex DNA in human HCT116 cells assessed as change in HIF1alpha mRNA expression at 23 uM up to 48 hrs by RT-PCR analysis; assay type: cell-based; details: HCT-116
[25] = tested on: Nucleic Acid; assay: Binding affinity to PDGFRbeta G-quadruplex DNA in human HCT116 cells assessed as change in PDGFRbeta mRNA expression at 23 uM up to 48 hrs by RT-PCR analysis; assay type: cell-based; details: HCT-116
[26] = tested on: Nucleic Acid; assay: Binding affinity to hTERT G-quadruplex DNA in human HCT116 cells assessed as downregulation of hTERT mRNA expression at 23 uM by RT-PCR analysis; assay type: cell-based; details: HCT-116, TDE = time-dependent effect
[27] = tested on: Nucleic Acid; assay: Decrease of c-MYC G-quadruplex DNA-mediated c-MYC expression in exon1 in human CA46 cells at 19.4 uM at 6 hrs by exon-specific assay; assay type: cell-based
[28] = tested on: Nucleic Acid; assay: Decrease of c-MYC G-quadruplex DNA-mediated c-MYC expression in exon1 in human CA46 cells at 19.4 uM at 48 hrs by exon-specific assay; assay type: cell-based
[29] = tested on: Nucleic Acid; assay: Binding affinity to c-MYC G-quadruplex DNA in human HCT116 cells assessed as decrease in c-MYC mRNA expression at 23 uM from 6 to 48 hrs by RT-PCR analysis; assay type: cell-based; details: HCT-116
[30] = tested on: Nucleic Acid; assay: Decrease of c-MYC G-quadruplex DNA-mediated c-MYC expression in exon1 in human CA46 cells at 19.4 uM at 24 hrs by exon-specific assay; assay type: cell-based
[31] = tested on: Nucleic Acid; assay: Binding affinity to c-MYC G-quadruplex DNA at 2 uM after 48 hrs by competition dialysis method; assay type: nucleic-acid assay; summary of the method: as §2
[32] = tested on: Nucleic Acid; assay: Binding affinity to VEGFA G-quadruplex DNA in human HCT116 cells assessed as change in VEGFA mRNA expression at 23 uM up to 48 hrs by RT-PCR analysis; assay type: cell-based; details: HCT-116

With `CN1CCN(c2c3ccccc3nc3c2[nH]c2ccccc23)CC1` the IC50 [1] was 3.5 µM, the ΔTm [2] was 3 °C and the IC50 [3] was 5.44 µM.
With `CCN(CC)CCNc1c2ccccc2nc2c1[nH]c1ccccc12` the IC50 [1] was 0.11 µM, the ΔTm [2] was 5.2 °C and the IC50 [3] was 0.7 µM. It also gave an IC50 [4] of 10 µM.
In the case of `CN(C)CCN1CCN(c2c3cc(-c4ccc(CCN5CCOCC5)cc4)ccc3nc3c2[nH]c2ccccc23)CC1`, the IC50 [1] is reported as 3.8 µM, the ΔTm [2] is reported as 13.1 °C and the IC50 [3] is reported as 10.8 µM.
With `OCCCN1CCN(c2c3ccccc3nc3c2[nH]c2ccccc23)CC1` the IC50 [1] was 2.4 µM, the ΔTm [2] was 1.3 °C and the IC50 [3] was over 100 µM.
`c1ccc2c(-c3ccc(CCN4CCOCC4)cc3)c3[nH]c4ccccc4c3nc2c1` gave an IC50 [1] of over 100 µM, a ΔTm [2] of 1.9 °C and an IC50 [3] of over 100 µM.
Molecule `c1ccc2c(N3CCNCC3)c3[nH]c4ccccc4c3nc2c1` has an IC50 [1] of 4.3 µM, a ΔTm [2] of 6.7 °C and an IC50 [3] of 33.9 µM.
`CCN(CC)CCN1CCN(c2c3ccccc3nc3c2[nH]c2ccccc23)CC1` gave an IC50 [1] of 3.4 µM, a ΔTm [2] of 10.3 °C and an IC50 [3] of 26 µM.
Work on `COCCCN1CCN(c2c3ccccc3nc3c2[nH]c2ccccc23)CC1` yielded an IC50 [1] of 6.3 µM, a ΔTm [2] of 6.3 °C and an IC50 [3] of 21.3 µM.
In the case of `CN(C)CCCn1c2ccccc2c2nc3ccccc3c(N3CCN(CCN(C)C)CC3)c21`, the Activity [5] is reported as “Active”, the Activity [6] is reported as “Active” and the Activity [7] is reported as “Active”. The Activity [8] was “Active”, the Activity [9] was “Active” and the Activity [10] was “inactive”. For the same molecule, the Activity [11] was “inactive”, the IC50 [1] was 3.4 µM and the Activity [12] was “Active”. For the same molecule, the ΔTm [2] was 16.5 °C, the Activity [13] was “Active” and the Activity [14] was “Active”. The Activity [15] was “inactive”, the Activity [16] was “Active” and the Activity [17] was “inactive”. For the same molecule, the IC50 [3] was 3.1 µM, the Activity [18] was “inactive” and the IC50 [19] was 31 µM. For the same molecule, the Activity [20] was “Active”, the IC50 [4] was 2.8 µM and the Activity [21] was “Active”. For the same molecule, the Activity [22] was “inactive”, the Activity [23] was “inactive” and the Activity [24] was “inactive”.
`CN(C)CCN1CCN(c2c3cc(-c4ccc(F)c(F)c4)ccc3nc3c2[nH]c2ccccc23)CC1` gave an IC50 [1] of 3.7 µM, a ΔTm [2] of 6.5 °C and an IC50 [3] of 5.8 µM.
With `CN(C)CCCN1CCN(c2c3ccccc3nc3c2[nH]c2ccccc23)CC1` the IC50 [1] was 0.9 µM, the ΔTm [2] was 11.4 °C and the IC50 [3] was 11.8 µM.
`c1ccc2c(N3CCN(CCN4CCCCC4)CC3)c3[nH]c4ccccc4c3nc2c1` showed an IC50 [1] of 0.5 µM, a ΔTm [2] of 8.8 °C and an IC50 [3] of 56.1 µM.
`CN(C)CCN1CCN(c2c3ccccc3nc3c2[nH]c2ccccc23)CC1` was tested, and the Activity [25] was “Active”, the Activity [26] was “tde” and the Activity [7] was “Active”. For the same molecule, the Activity [27] was “inactive”, the Activity [28] was “inactive” and the IC50 [1] was 0.97 µM. The Activity [29] was “Active”, the ΔTm [2] was 6.7 °C and the Activity [30] was “inactive”. For the same molecule, the Activity [31] was “Active”, the IC50 [3] was 2.33 µM and the Activity [18] was “inactive”. The IC50 [19] was 23 µM, the Activity [20] was “Active” and the IC50 [4] was 19.4 µM. The Activity [32] was “Active” and the Activity [24] was “inactive”.
`CN(C)CCN1CCN(c2c3cc(-c4ccncc4)ccc3nc3c2[nH]c2ccccc23)CC1` showed an IC50 [1] of 20.9 µM, a ΔTm [2] of 8.6 °C and an IC50 [3] of 45 µM.
`CN(C)CCCn1c2ccccc2c2nc3ccccc3c(N3CCN(C)CC3)c21` gave an IC50 [1] of 2.98 µM, a ΔTm [2] of 2.8 °C and an IC50 [3] of 7.03 µM.
For `c1ccc2c(N3CCN(CCN4CCOCC4)CC3)c3[nH]c4ccccc4c3nc2c1`, the IC50 [1] was 9.1 µM, the ΔTm [2] was 5.9 °C and the IC50 [3] was 52.9 µM.
